Source: paper PMC3755449 (Nature communications, 2013)
Counter-ions that a name gives are not always drawn.

B1: Untagged RON2L peptide (peptide)
peptide: DITQQAKDIGAGPVASCFTTRMSPPQQICLNSVVNTALSTSTQSAMK

Key:
[1] = test system: P. falciparum clone FVO merozoites invading RBCs; test: Invasion assay using purified invasive merozoites; assay type: cell-based, Plasmodium falciparum; details: 25 and 50 μM
Outline: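 Merozoites come from an FVO line selected for prolonged free-merozoite survival. Synchronized schizonts are gradient-purified, ruptured 3 hr at 37°C, and merozoites are filtered twice through 1.2 μm. About 5×10⁷ merozoites are gassed with 2.5×10⁷ pre-warmed RBCs and a range of compound concentrations for 3–4 hr at 37°C. Free merozoites are removed at 50 g for 7 min. Rings are counted by SYBR green/MitoTracker flow cytometry; IC50 by nonlinear regression.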

[2] = test system: schizont-infected RBCs (FVO clone); test: Schizont rupture assay; assay type: cell-based, Plasmodium falciparum; details: 30 μM
[3] = test system: AMA1 secretion onto merozoite surface; test: IFA of AMA1 secretion from micronemes; assay type: cell-based, Plasmodium falciparum; details: non-permeabilizing IFA, 60 μM
Outline: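 Schizonts rupture with or without test compound (60 μM) present beforehand. Released merozoites are probed with polyclonal anti-AMA1 antibodies by immunofluorescence under non-permeabilizing conditions to assess surface AMA1.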

[4] = biological target: Recombinant, his-tagged AMA1 (apical membrane antigen 1), 3D7 allele (Plasmodium falciparum (3D7 allele)) (UniProt Q7KQK5); test: AlphaScreen or HTRF

Molecule | inhibition of merozoite invasion [1] | merozoite release from schizont-infected RBCs [2] | AMA1 secretion from micronemes [3] | IC50 [4]
CN(C)CCCN1c2ccccc2C(C)(C)c2ccccc21 [NCGC00014044, Dimetacrine] | inhibited merozoite invasion | not affected |  | 
Clc1cccc(C(c2ccc3[nH]cnc3c2)n2ccnc2)c1 (stereo not drawn) [NCGC00181034, Liarozole hydrochloride] | inhibited merozoite invasion | not affected | not affected | 
B1 |  |  |  | 100 nM
